Assay outcomes deposited in PubChem BioAssay by several laboratories.
STAT3 act – STAT3 signaling activation | U3A cells, IL-6 STAT3-luciferase reporter, luminescence; 100% = signal with IL-6 EC80 alone | activation (% of control), % at 5.6 µM | 190,000 compounds, 0.91% hits | AID 871;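 active = activation above the screen-wide mean of compound activation plus 3 SD, cut at about 130% in these data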
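Material: human U3A cells carrying STAT3-luciferase construct. Measured by: reporter luminescence signal. Timing: compound 1 h, then IL-6 6 h at 37 °C.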
NF-kB expr up – NF-kB expression increase, human neuronal cells; NF-kB reporter expression; stronger effect = higher value; fold change at 12.5 µM; 190,000 compounds, 1.6% hits; AID 1239; in the data active = fold change above about 3.3
STAT1 activator – increases IFN-gamma driven STAT1 reporter signal. NIH 3T3 STAT1-luciferase reporter, luminescence; 100% = IFN-gamma alone, no compound. activation (% of control), % at 5.5 µM. 200,000 compounds, 2.6% hits;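 active = activation above the screen-wide mean activation plus 3 SD, cut at about 130% in these data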
Pf gamet viab – kills late stage P. falciparum gametocytes; P. falciparum stage V gametocytes, ATP luminescence, 24 h; inhibition, % at 10.9 µM; 150,000 compounds, 0.065% hits;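 active = inhibition above the mean plus 3 SD of compounds within the control limits, set per campaign, cut at about 38% in these data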
APP 5'UTR act – APP 5'UTR luciferase reporter activation. SH-SY5Y APP 5'UTR luciferase reporter, luminescence; zero percent = DMSO vehicle wells. activation, % at 2 µM. 190,000 compounds, 1% hits. AID 1276;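 active = activation above a set limit, based on mean plus 3 SD of controls, cut at about 140% in these data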
STAT1 blocker – inhibitors of IFN-gamma induced STAT1 signaling; NIH 3T3 STAT1-luciferase reporter, luminescence; inhibition, % at 5.5 µM; 200,000 compounds, 0.35% hits;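 active = inhibition above a set limit, the mean inhibition across all tested compounds plus 3 SD, cut at about 34% in these data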
Each line names hits and unclear results; the compound was inactive in the other large screens. This is a sample that favours compounds with a hit; in the whole collection about 3.9% have one here.

O=C(NCc1cccnc1)C(=O)Nc1nccs1	none (no result: Pf gamet viab)
Cc1cc2ccccn2c1C(=O)Nc1ccccc1	STAT3 act 134.2
Cc1cc(S(=O)(=O)N2CCOCC2)ccc1F	NF-kB expr up 4.44 (no result: Pf gamet viab)
Oc1ccc(Nc2nc(-c3ccc(O)cc3)cs2)cc1	none
COc1ccc(-c2nc3cc([N+](=O)[O-])ccc3o2)cc1	NF-kB expr up 5.2, STAT1 activator 150, APP 5'UTR act 170
CCCNC(=O)C(Cc1ccc(Br)cc1)NC(=O)c1ccc(C#N)cc1 (stereo not given)	none (no result: STAT3 act, NF-kB expr up, STAT1 activator, APP 5'UTR act, STAT1 blocker)
c1ccn(-c2ccc(-c3ccn[nH]3)cc2)c1	STAT1 activator 143
Cc1ccc(S(=O)(=O)Nc2ccc(O)c(Sc3ncn[nH]3)c2)cc1	none (no result: Pf gamet viab)
COc1ccc(C(=O)NC(=O)Nc2cc(C)ccn2)cc1	APP 5'UTR act 159, STAT1 blocker 39
CC(=O)NCCc1ccc(S(=O)(=O)Nc2ccc3c(c2)OCCO3)cc1	none (no result: STAT3 act, NF-kB expr up, STAT1 activator, APP 5'UTR act, STAT1 blocker)
O=C1c2ccccc2S(=O)(=O)N1CC1CC(c2ccc(Cl)cc2)=NO1 (stereo not given)	STAT1 activator 139.4
O=C(CSc1ncn[nH]1)Nc1ccc(OCc2ccccc2)cc1	none
c1ccc2c(c1)nc(NC1CCCCC1)c1nncn12	STAT3 act 135.7 (no result: Pf gamet viab)
Cc1cc(C)n(C(=O)CCCn2cc([N+](=O)[O-])cn2)n1	none
Cc1ccc(C)c(NC(=O)CN(C)C(=O)/C=C/c2ccco2)c1	none (no result: Pf gamet viab)
Cc1sc2c(c1C)CN(Cc1ccncc1)CN2C(=O)c1ccco1	none (no result: Pf gamet viab)
O=C(NCCCc1ccccc1)c1ccccc1	STAT1 activator 129.1
CCOC(=O)NC(=O)CSc1nc(C)cc(C)c1C#N	NF-kB expr up 3.41
COc1cccc(C(=O)/C=C2\Sc3ccccc3N2C)c1	STAT1 activator 150, APP 5'UTR act 214
O=C(NC1CCCCCC1)c1cccc(N2CCCC2=O)c1	STAT1 activator 130 (no result: Pf gamet viab)
CCOC(=O)c1c(NC(=O)CSc2nnc(-c3c[nH]c4ccccc34)n2CCOC)sc2c1CCCCC2	none (no result: Pf gamet viab)
O=C(O)c1ccc(Nc2nc3c(s2)CCCC3)cc1	NF-kB expr up 3.5, STAT1 blocker 69
O=C(Nc1ccon1)c1ccc2c(c1)OCO2	none
Cn1cccc1C(=O)C(=O)Nc1ccc(Cl)cc1	NF-kB expr up 10.6, APP 5'UTR act 186.0
CC(=O)c1ccc(N(C(=O)c2csnn2)C(C(=O)NC(C)(C)C)c2cccs2)cc1 (stereo not given)	none
S=C1NCCNC(=S)NCCOCCOCCOCCN1	none
COC(=O)c1ccc2c(CCO)c[nH]c2c1	none (no result: STAT3 act, NF-kB expr up, STAT1 activator, APP 5'UTR act, STAT1 blocker)
COc1ccc(CCC(=O)Nc2nnc(C)s2)cc1	none (no result: STAT3 act, NF-kB expr up, STAT1 activator, APP 5'UTR act, STAT1 blocker)
CN(CC(=O)Nc1ccc(Cl)c(C(F)(F)F)c1)C(=O)/C=C/c1ccco1	Pf gamet viab 57
CCC/C(=N\NC(=O)c1csc(C)c1C)c1cccs1	none
O=C(CSc1ccccn1)N1CCc2ccccc21	NF-kB expr up 3.52, STAT1 activator 132.6
Cc1ccc(NC(=O)Nc2cccc(Cl)c2)c(C(=O)O)c1	none
Cc1cc2nn(-c3ccccc3)nc2cc1NC(=O)c1cccs1	STAT1 activator 142.7
CCOC(=O)c1ccccc1-c1csc(N)n1	none
CSc1nc2ccc(S(=O)(=O)N3CCOCC3)cc2s1	STAT3 act 135.1
O=C(Nc1ccc2c(c1)OCO2)c1cnn2cccnc12	STAT1 activator 130
COc1ccccc1-n1c(SCC(=O)N(C)C)nnc1-c1ccco1	none (no result: STAT3 act, NF-kB expr up, STAT1 activator, APP 5'UTR act, STAT1 blocker)
N/C(=N\OC(=O)c1cccc(Cl)c1)c1cccnc1	none (no result: Pf gamet viab)
Cc1cc(C(=O)CSc2nnc(N)s2)c(C)n1Cc1cccs1	APP 5'UTR act 136.5
Cc1nc(N[C@@H](Cc2c[nH]c3ccccc23)C(=O)O)c2oc3ccccc3c2n1	STAT3 act 150.5 (no result: Pf gamet viab)
O=C(Nc1ccc(F)cc1)c1nsc(Cl)c1Cl	NF-kB expr up 5, STAT1 activator 138 (no result: Pf gamet viab)
Cc1ccc2cc(CCNC(=O)c3cccs3)c(=O)[nH]c2c1	STAT1 activator 138.9 (no result: Pf gamet viab)
COc1ccccc1C1CC(c2cccs2)=Nc2ccccc2S1 (stereo not given)	STAT3 act 133, APP 5'UTR act 146 (no result: Pf gamet viab)
CCOc1c(Cl)cc(C(=O)Nc2ccccc2C(=O)O)cc1Cl	NF-kB expr up 3.96 (no result: Pf gamet viab)
COC(=O)N/N=C/c1sc(N2CCCCC2)nc1-c1cccs1	none
COc1ccc(-c2nnnn2-c2ccc(F)cc2F)cc1	NF-kB expr up 3.89
O=C(CSc1nccn1-c1ncc(C(F)(F)F)cc1Cl)c1ccc(Br)cc1	STAT3 act 162, STAT1 activator 130 (no result: Pf gamet viab)
COc1ccc(-c2cn3c(n2)CCC3)cc1	STAT1 activator 129 (no result: Pf gamet viab)
CC(C)c1nc2sc3c(SCCN(C)C)ncnc3c2c2c1CCC2	none (no result: STAT3 act, NF-kB expr up, STAT1 activator, APP 5'UTR act, STAT1 blocker)
O=C(N/N=C/c1ccc(N2CCOCC2)cc1)C1CC1	none
O=C(O)c1cc(NC(=O)c2ccccc2[N+](=O)[O-])ccc1O	none
Nc1ccc(-c2nc3cc([N+](=O)[O-])ccc3o2)cc1	none (no result: STAT3 act, NF-kB expr up, STAT1 activator, APP 5'UTR act, STAT1 blocker)
O=C(Nc1nc2ccccc2s1)c1cnccn1	NF-kB expr up 4 (no result: Pf gamet viab)
COc1ccc(C(=O)NC(=S)N2CCNC(=O)C2)cc1Br	none
C(=N\Nc1nc(-c2ccccc2)cs1)/c1cccnc1	STAT1 activator 144.4 (no result: Pf gamet viab)
Cc1ccccc1-c1nnc(SCc2ccccc2)o1	STAT1 activator 132.1
CC(=O)NS(=O)(=O)c1ccc(N=c2ssc3c2-c2ccc(C)cc2NC3(C)C)cc1	STAT1 activator 134.0
CC(=O)c1ccc(Oc2cnccn2)cc1	none
C=CCNc1nc(Nc2ccccc2F)nc(OCC)n1	STAT1 activator 142.5
COc1ccc2sc(NC(=O)c3ccco3)nc2c1	STAT1 blocker 38 (no result: Pf gamet viab)
Cc1ccc(NC(=O)C(=O)NNC(=O)c2cccs2)cc1	none
Nc1nnc(SCC(=O)c2ccc3ccccc3c2)s1	NF-kB expr up 3.72
CCc1cc2c(=O)c(-c3nc(C)cs3)coc2cc1O	none (no result: STAT3 act, NF-kB expr up, STAT1 activator, APP 5'UTR act, STAT1 blocker)
Fc1ccc(/C=C/c2nnc(-c3cccs3)o2)cc1	NF-kB expr up 4.2, STAT1 activator 129
Cc1cc(C)cc(C(=O)Nc2ccc(N3CCCC3)cc2)c1	STAT1 activator 150.6, APP 5'UTR act 146.4
COc1ccc2c(=O)c(-c3nc(C)cs3)coc2c1	NF-kB expr up 5.89
Cn1c(O)c(C2=c3ccccc3=NC2=O)sc1=Nc1ccc(Cl)cc1	NF-kB expr up 5.15
Cn1c(=O)c2c(ncn2CC(=O)Nc2nccs2)n(C)c1=O	none (no result: STAT3 act, NF-kB expr up, STAT1 activator, APP 5'UTR act, STAT1 blocker)
N/C(=N\OC(=O)c1ccc(Cl)cc1Cl)c1ccccn1	STAT1 blocker 89
Cc1ccc(/C=C/c2nnc(-c3ccc(C)cc3)o2)cc1	none (no result: Pf gamet viab)
CCCCc1ccc(NC(=O)C2CCCO2)cc1 (stereo not given)	STAT1 activator 130.4 (no result: Pf gamet viab)
Fc1ccccc1CSc1nnc(-c2ccccc2)o1	NF-kB expr up 4.99, STAT1 activator 145.3, APP 5'UTR act 138.9
